Lung fibro prol: blocks proliferation of human lung fibroblasts | AID 719 | actives 1.1% (n = 85,000) | LL 47 human lung fibroblast viability, ATP luminescence; hits give low values | viability, % at 10 µM;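 active means viability at or below 50% in the single dose screen; inactive means viability above 50%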;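 further: compound exposure lasted 72 h before the ATP readout; 100% = median luminescence of untreated cell-only wells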
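material = human LL 47 lung fibroblast cells | dosing = compounds added from tenfold dosing solution, 0.1% DMSO final | timing = overnight cell rest, 72 h compound treatment at 37 °C | measured by = CellTiter-Glo luminescence measuring cellular ATP | evaluation = % viability versus median cells-only luminescence | control set = cell-only wells, no compound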
PTEN del growth: growth suppressors of cells with PTEN tumor suppressor deletion | HCT116 PTEN-null viability, CellTiter-Glo, 60 h; hits give low values | viability, % at 10 µM | actives 1.2% (n = 140,000) | AID 827;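 active means viability at or below a set limit, 4 SD under the median of all tested compounds, cut at about 3.7% in these data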;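 further: PTEN knockout HCT116 line with beta catenin targeted HCT116 as companion control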
PTK2B oligo ant: antagonists of human Pyk2 oligomerization; Q293 cells, Pyk2 FERM NanoBiT luminescence; hits give low values; Q14289; actives 0.83% (n = 99,000); z-score (the deposit names both 25 µM and 10 µM);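 active means Z-score of -3 or lower, scaled per plate to the spread of control and sample wells; inactive means z-score above -3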;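 further: negative z-score means lost luminescence so less FERM oligomerization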
Target sequence (Q14289 whole entry, looked up): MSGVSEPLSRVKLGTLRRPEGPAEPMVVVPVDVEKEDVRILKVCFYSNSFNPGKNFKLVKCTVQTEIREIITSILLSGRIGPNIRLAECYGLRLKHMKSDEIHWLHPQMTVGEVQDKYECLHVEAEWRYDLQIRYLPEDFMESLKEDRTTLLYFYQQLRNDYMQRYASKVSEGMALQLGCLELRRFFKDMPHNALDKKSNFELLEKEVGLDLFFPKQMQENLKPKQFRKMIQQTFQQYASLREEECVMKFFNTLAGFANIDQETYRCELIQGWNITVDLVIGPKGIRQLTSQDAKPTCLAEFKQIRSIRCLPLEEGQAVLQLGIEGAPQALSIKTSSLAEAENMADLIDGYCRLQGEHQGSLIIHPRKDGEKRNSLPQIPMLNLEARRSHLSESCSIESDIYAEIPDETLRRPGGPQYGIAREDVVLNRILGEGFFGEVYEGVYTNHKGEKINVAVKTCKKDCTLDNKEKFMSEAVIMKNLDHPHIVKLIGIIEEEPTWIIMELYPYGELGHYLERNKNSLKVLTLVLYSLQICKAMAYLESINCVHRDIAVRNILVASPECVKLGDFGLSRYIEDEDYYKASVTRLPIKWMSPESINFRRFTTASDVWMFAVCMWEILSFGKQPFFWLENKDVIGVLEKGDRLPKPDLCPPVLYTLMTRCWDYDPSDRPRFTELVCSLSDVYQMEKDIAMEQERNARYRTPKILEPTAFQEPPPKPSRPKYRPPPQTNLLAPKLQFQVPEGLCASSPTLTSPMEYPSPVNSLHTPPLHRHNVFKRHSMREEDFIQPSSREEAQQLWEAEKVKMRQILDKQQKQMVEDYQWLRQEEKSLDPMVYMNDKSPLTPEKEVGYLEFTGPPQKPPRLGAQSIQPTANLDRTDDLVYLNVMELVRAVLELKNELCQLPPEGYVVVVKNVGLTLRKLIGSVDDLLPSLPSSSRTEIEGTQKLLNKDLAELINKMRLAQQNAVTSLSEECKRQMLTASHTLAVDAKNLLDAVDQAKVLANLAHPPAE
bCat KO growth: beta-catenin-lacking colon tumor cell growth suppression; actives 1.5% (n = 140,000); AID 818; viability, % at 10 µM; HCT116 beta-catenin knockout viability, CellTiter-Glo, 60 h; hits give low values;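 active means viability at or under a set limit, the compound median less 4 SD, cut at about 6% in these data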;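 further: 0% = Hyamine 1622 control at 20 µM and 100% = untreated cell control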
H69AR growth 86K: growth inhibitors of human H69AR lung tumor cells; H69AR lung tumor viability, ATP luminescence, 72 h; hits give low values; viability, % at 10 µM; actives 6% (n = 85,000);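 active means viability at or below 40%; inactive means viability above 40%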;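 further: multidrug resistant small cell line overexpressing MRP-1 efflux transporter; 100% = mean luminescence of untreated control wells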
HUVEC inhibit: blocks proliferation of human endothelial cells | viability, % at 10 µM (by protocol) | HUVEC proliferation, CellTiter-Glo luminescence, 72 h; hits give low values | actives 1.1% (n = 86,000);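 active means viability at or below 30%; inactive means viability above 30%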;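 further: 100% = median luminescence of DMSO-only cell control wells on each plate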
* marks the source's active call; other numbers are inactive results; . = no result shown. Shown is part of a subset that was picked to be rich in hits.

SMILES	Lung fibro prol	PTEN del growth	PTK2B oligo ant	bCat KO growth	H69AR growth 86K	HUVEC inhibit
CC1SC(=Nc2ccccc2)N(S(=O)(=O)c2ccccc2)C1=O (stereo not drawn)	.	95	.	93	.	.
N#Cc1ccc(-c2ccc(OCC(=O)NCC(=O)Nc3ccc(F)c(F)c3F)cc2)cc1	.	73	.	74	.	.
Oc1ccc(N=C/C=C/c2cccc(Br)c2)cc1-c1nc2ccccc2s1	.	5	.	5.1*	.	.
CC1=C(C(=O)OC(C)(C)C)C(c2cccs2)NC(=O)N1 (stereo not drawn)	.	93	.	90	.	.
N#CCSc1nc2ccccc2c2nc3ccccc3n12	.	9	.	5.8*	.	.
COc1ccccc1N1CCN(CC(=O)Nc2cc(C)nn2-c2nc(C)cc(C)n2)CC1	37*	.	.	.	19*	38
Cc1nc2ccc(C(=O)O)cc2c2c1CC(C)S2 (stereo not drawn)	103	90	-0.18	101	71	97
Cc1cc(NC(=O)C2CCCC2)nc2c1c(=O)oc1ccccc12	108	77	-1.5	82	37*	72
Cc1ccc(NC(=O)Cn2cnc3sc(C(=O)NCCN(C)C)c(C)c3c2=O)cc1Cl	58	57	.	37	72	8.3*
CCCN(CC(=O)Nc1ccccc1C)C(=O)/C=C/c1cccs1	.	87	.	98	.	.
COc1ccc(C2=C(N)c3ccccc3C2=O)cc1	89	76	-0.62	84	98	85
CCOc1ccc(Br)cc1S(=O)(=O)Nc1cccc(S(=O)(=O)N(C)c2ccccc2)c1	.	83	.	89	.	.
Cc1ccc(/C=C/C(=O)c2ccccc(=O)c2O)cc1C	.	8	.	8	.	.
COc1cccc(NC(=O)COC(=O)c2cccnc2)c1	103	102	0.6	96	99	90
Cc1sc2ncn(CC(=O)NCCc3ccccc3)c(=O)c2c1C	101	94	0.59	92	87	85
CCCC1=C(C(=O)OCC)C(/C=C/c2ccccc2)n2ncnc2N1 (stereo not drawn)	43*	32	-2.6	30	19*	62
Cc1c(Cl)cccc1NC(=O)c1ccc(OCC(=O)NCc2ccccc2)cc1	.	99	-1.1	98	.	.
CCCCN(CC)c1nc(N)c2c(N)nc(OCC)cc2c1C#N	82	75	-0.69	72	34*	80
COc1ccc(-c2nc3c4c(ncn3n2)-c2ccccc2CC42CCCC2)cc1	.	66	.	74	.	.
O=C(N/N=C/c1cccnc1)C(O)c1ccccc1 (stereo not drawn)	.	99	.	88	.	.
N#CC(=C1N=c2ccccc2=N1)c1c(O)[nH]c2ccccc12	.	84	.	87	.	.
O=C(Cc1ccc(Br)cc1)OCC(=O)N1CCc2ccccc2C1	.	100	.	97	.	.
Cc1cc(C)nc(N(C#N)Cc2ccc(Br)cc2)n1	86	103	-3.1*	100	96	93
O=[N+]([O-])c1cccnc1N1CCC(c2cc(-c3ccc(Cl)cc3Cl)n[nH]2)CC1	107	51	-2.7	70	84	52
COC1=C(c2ccccc2)C(=O)c2ccccc2C1=O	.	2.0*	.	1.9*	.	.
SMILES	Lung fibro prol	PTEN del growth	PTK2B oligo ant	bCat KO growth	H69AR growth 86K	HUVEC inhibit
N=c1c(-c2nc3ccccc3[nH]2)cc(C(=O)c2cccs2)nn1-c1ccc(Cl)cc1	71	.	.	.	7.4*	24*
COc1ccc(/C=N/NC(=O)c2nc(Cl)c(Cl)c(N)c2Cl)cc1COc1ccc(F)cc1F	.	5	0.35	2.0*	.	.
Cc1nn(-c2ccccc2)c2c1C1(C(=O)Nc3ccccc31)N1C(=N2)Sc2ccccc21 (stereo not drawn)	89	.	-4.2*	59	46	64
COc1ccc(C(CCN(Cc2ccc(OC)c(OC)c2)C(C)=O)c2ccccc2)cc1 (stereo not drawn)	.	75	.	77	.	.
N#Cc1c(C(F)(F)F)cc(-c2cccc(Cl)c2)[nH]c1=O	.	94	0.71	93	.	.
COC(=O)NNC(=O)Cc1cccc2ccccc12	.	93	.	90	.	.
CCOc1ccc(CNc2ccc(N3CCCC3)cc2)cc1	84	6	-0.44	4.5*	1.8*	90
CCOC(=O)c1ccccc1NC(=O)c1n[nH]c(=O)c2ccccc12	.	3.1*	.	7	.	.
COc1cc(/C=C/C(=O)OCC(=O)NCc2cccs2)ccc1OCC#N	.	100	.	75	.	.
CCOC(=O)C1=c2/c(=C/c3ccccc3OC)c(N)c(C#N)n2C(=O)C(c2ccccc2OC)S1 (stereo not drawn)	55	.	.	20	3.4*	27*
CCOc1ccc(NS(=O)(=O)c2ccc(OCC)c3ncccc23)cc1	76	42	-1.2	43	16*	66
COc1ccccc1CNCC(O)Cn1c2ccccc2c2ccccc21 (stereo not drawn)	.	1.4*	.	1.5*	.	.
Cc1ccc(-c2nnn(CC(=O)N(c3ccc(F)cc3)C(C(=O)NC(C)(C)C)c3ccco3)n2)o1 (stereo not drawn)	100	79	-0.06	84	32*	77
O=C(COc1ccc(C(=O)c2ccccc2)cc1)NCC(=O)Nc1ccccc1Br	.	57	.	65	.	.
O=C(CSc1nnc(Cc2ccccc2)n1Cc1ccco1)NC12CC3CC(CC(C3)C1)C2	91	78	-2.2	76	71	97
CC1=NN(C(N)=S)C(=O)C1N=Nc1ccc(C)cc1C (stereo not drawn)	.	95	.	90	.	.
CCc1ccc2nc(SCC(=O)N3CC(=O)Nc4ccccc43)c(C#N)cc2c1	65	16	-3.4*	11	5.2*	32
CCOC(=O)c1[nH]c(C)c(C(=O)Nc2ccccc2F)c1C	64	20	0.12	23	23*	56
Cc1ccc(-c2c[n+](CC(=O)Nc3cc(=O)n(C)c(=O)n3C)c3n2CCC3)cc1	.	81	.	88	.	.
COc1ccccc1C(=O)Nc1ccc(S(=O)(=O)N2CCc3ccccc32)cc1	107	79	-2.7	83	95	107
CCNC(=O)COc1cccc(C(=O)NCc2ccccc2)c1	.	97	.	96	.	.
O=C1/C(=C/c2cccnc2)Oc2cc(OS(=O)(=O)c3ccc(Cl)cc3)ccc21	98	89	-0.75	88	87	91
CC1CCN(CC(=O)N2CCCc3c2c(=O)oc2ccc(OCc4ccccc4)cc32)CC1	89	17	0.04	9	33*	74
CCOC(=O)C1=C(c2ccccc2)O/C(=C(/C#N)C(F)(F)F)S1	2.5*	7	.	8	1.7*	10*

From PubChem
